# Compound activity: PubChem, Sanford-Burnham Center for Chemical Genomics
# Jurkat NFkB inh: inhibitors of induced NF-kB luciferase reporter, primary screen, TCR NF-kB activation inhibitor project, cell-based, luminescence, uHTS; Jurkat, PMA/ionomycin-induced NF-kB luciferase reporter; AID 435003, 2010; 330,000 tested, 0.53% active; inhibition, % at 4 µM; in the data active means inhibition above about 50%
# CRFR2-BP antag: antagonists of CRF-BP/CRF-R2 complex, primary screen, cell-based, HEK293, calcium dye fluorescence, uHTS; inhibition, % at 11.8 µM; 350,000 tested, 0.59% active; CRF-induced calcium fluorescence;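 active means inhibition of the ligand-induced calcium signal above about 50% at the single tested concentration, limit read from the data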
# CHOP UPR activ: activators of apoptotic CHOP UPR arm, primary screen, cell-based, CHO-CHOP luciferase reporter, luminescence, uHTS. activation, % at 10 µM. 330,000 tested, 0.34% active. UPR activation; percent of tunicamycin response over DMSO baseline;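 active means at 10 µM dose, activation of 40% or more, normalized to positive control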;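 further: 100% = tunicamycin at 10 µg/mL and 0% = DMSO alone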
#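 System: CHO-CHOP luciferase reporter cell line | Buffer or medium: F12 medium containing 10% fetal bovine serum | Doses: One dose, 10 µM in 0.5% DMSO | Times: 6 h compound exposure at 37 °C after overnight seeding | Signal: Luciferase luminescence | Read-out: % activation vs tunicamycin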
# UPR XBP1 act: activators of adaptive XBP1 UPR arm, primary screen, cell-based, CHO-XBP1 luciferase reporter, luminescence, uHTS. 330,000 tested, 0.33% active. IRE1-XBP1 UPR activation; percent of tunicamycin response, DMSO as zero. activation, % at 20 µM;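 active means versus positive control, 20 µM dose yields 30% or more activation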;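 further: 100% = tunicamycin at 10 µg/mL and 0% = DMSO only wells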
#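 Material: CHO-XBP1 cells stably carrying IRE1-XBP1-driven luciferase reporter | Medium: F12 with 10% serum | Compound dosing: 20 µM single concentration, DMSO 1% | Incubation: Overnight seeding at 37 °C, 6 h compound treatment at 37 °C | Detection: Steady-Glo luminescence read | Read-out basis: % activation of reporter signal versus tunicamycin and DMSO controls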
# 697 NFkB inh: inhibitors of PMA/ionomycin-induced NF-kB reporter, 697 cells, primary screen, B-cell NF-kB inhibitor project, cell-based, luminescence, uHTS; AID 435022, 2010; inhibition, % at 4 µM; 697 B-cell NF-kB luciferase reporter, 16 h; 330,000 tested, 0.33% active; in the data active means inhibition above about 35%
# 697 NFkB conf: PMA/ionomycin-induced NF-kB reporter inhibitors, 697 retest, confirmation, B-cell NF-kB inhibitor project, cell-based, luminescence, single concentration. shares compounds with 697 NFkB inh. 697 B-cell NF-kB luciferase, 16 h. inhibition, % at 4 µM. 2,000 tested, 35% active. AID 449746, 2010; in the data active means inhibition mostly above about 28%, no sharp cut-off; inactive means mostly below about 22%
# Starred values were filed as active, the others as inactive; i = inactive; · = no result shown. In the library only some 1.8% were active in any assay of this set; here they are far more common.
SMILES,Jurkat NFkB inh,CRFR2-BP antag,CHOP UPR activ,UPR XBP1 act,697 NFkB inh,697 NFkB conf
CCOC(=O)C1=C(C)Nc2ncnn2C1/C=C/c1ccccc1 (centres undefined),5,-46,2,1,6,·
CCOC(=O)c1sc(NC(C)=O)cc1C,-8,3,2,2,5,·
O=C1NN(c2cccc(Br)c2)C(=O)/C1=C\c1ccccc1,-18,-12,4,-1,9,·
CCCC(=O)Nc1ccc(Sc2ccc([N+](=O)[O-])cc2)cc1,41,27,-2,2,41*,35*
O=C(O)CCSc1nc2ccccc2s1,16,14,-5,-6,40*,35*
CCc1ccc(S(=O)(=O)Nc2ccc(-c3ccc4nnc(C)n4n3)cc2)s1,6,7,1,5,19,·
Cc1cc(C)cc(OCc2nnc(SCC(=O)c3ccccc3)o2)c1,5,-21,2,0,46*,45*
CCOC(=O)N1CCN(S(=O)(=O)c2cc(C)c(C)cc2C)CC1,8,-13,2,-3,-18,·
O=C1NC[C@H](c2ccccc2)OC(=O)[C@@H](Cc2ccc(F)cc2)C/C=C\C[C@H]1CC(=O)N(CCO)Cc1ccccc1,31,-1,11,3,40*,24*
Brc1ccccc1-c1nnc(-c2cccnc2)o1,-25,-10,4,1,-42,·
COCCC(=O)N1CCC(Oc2ccc(C(=O)NCCC3=CCCCC3)cc2)CC1,10,-1,1,-2,-48,·
COc1cc(/C=C(/C(=O)c2cccs2)c2nc3ccccc3[nH]2)ccc1O,-2,-36,3,-3,24,·
O=C(CCl)Nc1ccccc1Sc1ccccc1,17,24,1,2,41*,34*
COc1cccc(CNC(=O)c2cc3oc4ccccc4c3n2C)c1OC,10,-1,0,-4,-378,i
Cc1ccc(OCCNC(=O)C2CC(=O)N(Cc3ccccc3)C2)cc1 (centres undefined),1,-5,1,-2,14,·
Cc1c(CCC(=O)NCCCn2ccnc2)c(=O)oc2c(C)c3oc4c(c3cc12)CCCC4,18,-5,-3,1,38*,23*
CCOc1ccc(C(F)(F)F)cc1NC(=O)c1ccc(OC)c([N+](=O)[O-])c1,0,-10,1,-2,40*,26
CC(=O)c1c(C)[nH]c(C(=O)N2CCc3ccccc3C2)c1C,7,-14,-2,0,42*,20
O=C(c1ccco1)N1c2ccccc2Sc2ccccc21,0,24,2,-2,-7,·
Cc1ccc(C2=NC(C(F)(F)F)(C(F)(F)F)c3c(n(-c4ccc(F)cc4)c(=O)[nH]c3=O)N2)cc1,5,24,0,-2,-20,·
COCCC(=O)N1CCC(Oc2ccc(C(=O)NC3CCOC(C)(C)C3)cc2)CC1 (centres undefined),-3,-34,-1,-9,-7,·
CCc1ccc(/C=C2/SC(=S)N(CCC(=O)Nc3cccnc3)C2=O)cc1,22,-7,4,1,77*,67*
CCOC(=O)Cc1csc(NC(=S)NC(=O)c2ccc(C)cc2)n1,-5,27,-3,1,70*,89*
O=C(NCCNCCO)C1(C(F)(F)F)C/C(=C\Cc2ccccc2)CCCO1 (centres undefined),16,-3,2,2,18,·
CC1Cc2ccccc2N1S(=O)(=O)c1cnc(Cl)c(Cl)c1 (centres undefined),-1,14,0,-5,45*,33*
CC(C)CN(C(=O)COC(=O)c1cc2ccccc2cc1O)c1c(N)n(Cc2ccccc2)c(=O)[nH]c1=O,·,-16,·,·,·,·
CCN(CC(=O)NCc1ccc(F)cc1)C(=O)C(C)Oc1cccc(Cl)c1 (centres undefined),10,-2,0,0,8,·
Fc1cccc(CNc2ncnc3cc(Cl)ccc23)c1F,25,9,2,-3,-21,·
CCOc1ccc(/C=C2\SC(=S)N(CCC(=O)Nc3cccc(C(=O)O)c3)C2=O)cc1,29,17,0,-3,68*,68*
